# Results published in ChEMBL document CHEMBL3877264, “Quinolidene-rhodanine conjugates: Facile synthesis and biological evaluation” (Eur J Med Chem, 2017).
# Columns and labels:
# [1] = Antifungal activity against Fusarium oxysporum NCIM 1332 by standard agar method; assay type: functional
# How it was run: (§1)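 MICs determined by standard agar method; DMSO as solvent control.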
# Staphylococcus aureus [2] = test: Growth inhibition of Staphylococcus aureus NCIM 2010 at 30 ug/ml measured after 12 hrs relative to control; assay type: functional; conditions: NCIM 2010, 12 h, read-out: GI
# How it was run: (§2)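 Bacteria grown in LB at 37 °C and 180 rpm to OD 1. Compounds added to wells, then 0.1% inoculum of 1 OD culture (620 nm). Growth read as OD at 620 nm after 8 h for gram-negative and after 12 h for gram-positive strains.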
# Staphylococcus aureus [3] = test: Growth inhibition of Staphylococcus aureus NCIM 2010 at 10 ug/ml measured after 12 hrs relative to control; assay type: functional; conditions: NCIM 2010, 12 h, read-out: GI; how it was run: as §2
# Staphylococcus aureus [4] = test: Growth inhibition of Staphylococcus aureus NCIM 2010 at 3 ug/ml measured after 12 hrs relative to control; assay type: functional; conditions: NCIM 2010, 12 h, read-out: GI; how it was run: as §2
# Bacillus subtilis = test: Growth inhibition of Bacillus subtilis NCIM 2079 at 10 ug/ml measured after 12 hrs relative to control; assay type: functional; conditions: NCIM 2079, 12 h, read-out: GI; how it was run: as §2
# Escherichia coli = test: Antibacterial activity against Escherichia coli NCIM 2688 measured after 8 hrs; assay type: functional; conditions: NCIM 2688, 8 h; how it was run: as §2
# [5] = tested on: Mycobacterium tuberculosis; test: Growth inhibition of Mycobacterium tuberculosis H37Ra ATCC 25177 at active stage at 50 ug/ml measured after 8 days by XTT dye based two fold dilution method relative to control; assay type: functional; conditions: H37Ra ATCC 25177, 192 h, read-out: GI
# How it was run: (§3)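 MTB H37Ra was grown in Dubos medium, then exposed in Mycobacterium pheli minimal medium (pH 6.6) to compounds dissolved in DMSO. The assay ended on day 8 (active) or day 12 (dormant). Viable cells were measured by XTT reduction menadione assay at 470 nm, blank-corrected, relative to vehicle control. Triplicates were expressed as mean ± SD. MIC came from dose-response curves.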
# [6] = tested on: Mycobacterium tuberculosis; test: Growth inhibition of Mycobacterium tuberculosis H37Ra ATCC 25177 at active stage at 25 ug/ml measured after 8 days by XTT dye based two fold dilution method relative to control; assay type: functional; conditions: H37Ra ATCC 25177, 192 h, read-out: GI; how it was run: as §3
# [7] = tested on: Mycobacterium tuberculosis; test: Growth inhibition of Mycobacterium tuberculosis H37Ra ATCC 25177 at active stage at 12.5 ug/ml measured after 8 days by XTT dye based two fold dilution method relative to control; assay type: functional; conditions: H37Ra ATCC 25177, 192 h, read-out: GI
# [8] = tested on: Mycobacterium tuberculosis; test: Growth inhibition of Mycobacterium tuberculosis H37Ra ATCC 25177 at active stage at 6.25 ug/ml measured after 8 days by XTT dye based two fold dilution method relative to control; assay type: functional; conditions: H37Ra ATCC 25177, 192 h, read-out: GI; how it was run: as §3
# [9] = tested on: Mycobacterium tuberculosis; test: Growth inhibition of Mycobacterium tuberculosis H37Ra ATCC 25177 at active stage at 1.56 ug/ml measured after 8 days by XTT dye based two fold dilution method relative to control; assay type: functional; conditions: H37Ra ATCC 25177, 192 h, read-out: GI; how it was run: as §3
# [10] = tested on: Mycobacterium tuberculosis; test: Growth inhibition of Mycobacterium tuberculosis H37Ra ATCC 25177 at active stage at 0.78 ug/ml measured after 8 days by XTT dye based two fold dilution method relative to control; assay type: functional; conditions: H37Ra ATCC 25177, 192 h, read-out: GI; how it was run: as §3
# [11] = tested on: Mycobacterium tuberculosis; test: Growth inhibition of Mycobacterium tuberculosis H37Ra ATCC 25177 at dormant stage at 12.5 ug/ml measured after 12 days by XTT dye based two fold dilution method relative to control; assay type: functional; conditions: H37Ra ATCC 25177, 288 h, read-out: GI
# [12] = tested on: Mycobacterium tuberculosis; test: Growth inhibition of Mycobacterium tuberculosis H37Ra ATCC 25177 at dormant stage at 1.56 ug/ml measured after 12 days by XTT dye based two fold dilution method relative to control; assay type: functional; conditions: H37Ra ATCC 25177, 288 h, read-out: GI; how it was run: as §3
# [13] = tested on: Mycobacterium tuberculosis; test: Growth inhibition of Mycobacterium bovis BCG ATCC 35743 at dormant stage at 3.13 ug/ml measured after 12 days by nitrate reductase dye based two fold dilution method relative to control; assay type: functional; conditions: BCG str. ATCC 35743, 288 h, read-out: GI
# How it was run: (§4)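 M. bovis BCG was grown in Dubos medium and assayed in Mycobacterium pheli minimal medium (pH 6.6), with compounds from DMSO stocks. Incubation lasted 8 days for active and 12 days for dormant cultures. Viability was read by nitrate reductase at 540 nm against cell-free blanks, with vehicle set as 100% growth. Primary screen was at 30, 10 and 3 µg/ml, in triplicate, mean ± SD. MIC was taken from dose-response curves.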
# [14] = tested on: Mycobacterium tuberculosis; test: Growth inhibition of Mycobacterium bovis BCG ATCC 35743 at active stage at 50 ug/ml measured after 8 days by nitrate reductase dye based two fold dilution method relative to control; assay type: functional; conditions: BCG str. ATCC 35743, 192 h, read-out: GI
# [15] = tested on: Mycobacterium tuberculosis; test: Growth inhibition of Mycobacterium bovis BCG ATCC 35743 at active stage at 25 ug/ml measured after 8 days by nitrate reductase dye based two fold dilution method relative to control; assay type: functional; conditions: BCG str. ATCC 35743, 192 h, read-out: GI; how it was run: as §4
# [16] = tested on: Mycobacterium tuberculosis; test: Growth inhibition of Mycobacterium bovis BCG ATCC 35743 at active stage measured after 8 days by nitrate reductase dye based two fold dilution method; assay type: functional; conditions: BCG str. ATCC 35743, 192 h; how it was run: as §4
# [17] = tested on: Mycobacterium tuberculosis; test: Growth inhibition of Mycobacterium tuberculosis H37Ra ATCC 25177 at dormant stage measured after 12 days by XTT dye based two fold dilution method; assay type: functional; conditions: H37Ra ATCC 25177, 288 h; how it was run: as §3
# Aspergillus flavus = test: Antifungal activity against Aspergillus flavus NCIM 539 by standard agar method; assay type: functional; how it was run: as §1
# [18] = Cytotoxicity against primary HUVEC assessed as growth inhibition at 100 ug/ml measured after 48 hrs by MTT assay relative to control; assay type: toxicity, cell-based; conditions: human, read-out: GI
# [19] = Cytotoxicity against primary HUVEC measured after 48 hrs by MTT assay; assay type: toxicity, cell-based; conditions: human
# [20] = Cytotoxicity against human THP1 cells measured after 48 hrs by MTT assay; assay type: toxicity, cell-based, THP-1
# How it was run: (§5)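 MTT assay with 48 h compound exposure. THP-1 macrophages made by 24 h PMA treatment. Each concentration tested in triplicate in one experiment. % cytotoxicity = (control−test)/(control−blank)×100, with control = cells + DMSO and blank = medium without cells. IC50 from % survival versus concentration plots.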
# [21] = Cytotoxicity against human THP1 cells assessed as growth inhibition at 100 ug/ml measured after 48 hrs by MTT assay relative to control; assay type: toxicity, cell-based, THP-1; conditions: read-out: GI; how it was run: as §5
# [22] = Cytotoxicity against human PANC1 cells measured after 48 hrs by MTT assay; assay type: toxicity, cell-based, PANC-1
# [23] = Cytotoxicity against human HeLa cells at 100 ug/ml assessed as growth inhibition measured after 48 hrs by MTT assay relative to control; assay type: toxicity, cell-based; conditions: read-out: GI
# [24] = Selectivity index, ratio of GI50 for HUVEC to MIC for Mycobacterium bovis BCG ATCC 35743 at dormant stage; conditions: pooled result: one value given for 6 cell lines, strains, targets or settings
# How it was run: (§6)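 SI is the cell-line GI50 divided by the dormant-stage mycobacterial MIC. […] THP-1 macrophages were PMA-differentiated for 24 h.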
# [25] = Selectivity index, ratio of GI50 for human THP1 cells to MIC for Mycobacterium tuberculosis H37Ra ATCC 25177 at dormant stage; assay type: toxicity, cell-based, THP-1; conditions: read-out: Selectivity Index; how it was run: as §6
# [26] = Selectivity index, ratio of GI50 for […]-differentiated human THP1 cells to MIC for Mycobacterium tuberculosis H37Ra ATCC 25177 at dormant stage; assay type: toxicity, cell-based, THP-1; conditions: read-out: Selectivity Index; how it was run: as §6
SMILES,MIC [1],inhibition of growth at 30 µg/mL (Staphylococcus aureus [2]),inhibition of growth at 10 µg/mL (Staphylococcus aureus [3]),inhibition of growth at 3 µg/mL (Staphylococcus aureus [4]),inhibition of growth at 10 µg/mL (Bacillus subtilis),MIC (Escherichia coli),inhibition of growth at 50 µg/mL [5],inhibition of growth at 25 µg/mL [6],inhibition of growth at 12.5 µg/mL [7],inhibition of growth at 6.25 µg/mL [8],inhibition of growth at 1.56 µg/mL [9],inhibition of growth at 0.78 µg/mL [10],inhibition of growth at 12.5 µg/mL [11],inhibition of growth at 1.56 µg/mL [12],inhibition of growth at 3.13 µg/mL [13],inhibition of growth at 50 µg/mL [14],inhibition of growth at 25 µg/mL [15],IC50 [16],IC90 [16],IC50 [17],other results
COc1ccc2nc(Cl)c(/C=C3\SC(=S)NC3=O)cc2c1,125 µg/mL,103%,99.8%,68.7%,22.7%,> 30 µg/mL,101%,90.2%,85.2%,55.2%,23.1%,-20.6%,72.7%,-25.3%,-4.93%,97.3%,88.2%,3.7 µg/mL,5 µg/mL,3.3 µg/mL,"IC90 [17]: 4.7 µg/mL; MIC (Aspergillus flavus): 100 µg/mL; inhibition at 48 h, 100 ug/ml [18]: 29.4%; GI50 at 48 h [19]: > 100 µg/mL; GI50 at 48 h [20]: > 100 µg/mL; inhibition at 48 h, 100 ug/ml [21]: 26.3%; GI50 at 48 h [22]: > 100 µg/mL; inhibition at 48 h, 100 ug/ml [23]: 31.3%; Selectivity Index [24]: 14.7; selectivity ratio [25]: 20.8; selectivity ratio [26]: 20.8"
O=C1NC(=S)S/C1=C\c1cc2cc(Cl)ccc2nc1Cl,100 µg/mL,101%,114%,101%,92.5%,2.44 µg/mL,97.5%,100%,99.3%,102%,23.3%,24.1%,70.3%,32.4%,100%,99.7%,99.9%,1 µg/mL,1.7 µg/mL,2.2 µg/mL,"IC90 [17]: 6.3 µg/mL; MIC (Aspergillus flavus): 125 µg/mL; inhibition at 48 h, 100 ug/ml [18]: 25.9%; GI50 at 48 h [19]: > 100 µg/mL; GI50 at 48 h [20]: > 100 µg/mL; inhibition at 48 h, 100 ug/ml [21]: 28.7%; GI50 at 48 h [22]: > 100 µg/mL; inhibition at 48 h, 100 ug/ml [23]: 45.5%; Selectivity Index [24]: 43.7; selectivity ratio [25]: 15.6; selectivity ratio [26]: 15.6"
Cc1cccc2cc(/C=C3\SC(=S)NC3=O)c(Cl)nc12,200 µg/mL,12.6%,-9.23%,-3.27%,-0.291%,> 30 µg/mL,102%,105%,76.3%,48.4%,29.6%,20.1%,49.2%,-17.5%,-5.18%,98.4%,99.3%,3.7 µg/mL,6.5 µg/mL,7.6 µg/mL,"IC90 [17]: 12.9 µg/mL; MIC (Aspergillus flavus): 100 µg/mL; inhibition at 48 h, 100 ug/ml [18]: 14.9%; GI50 at 48 h [19]: > 100 µg/mL; GI50 at 48 h [20]: > 100 µg/mL; inhibition at 48 h, 100 ug/ml [21]: 13.2%; GI50 at 48 h [22]: > 100 µg/mL; inhibition at 48 h, 100 ug/ml [23]: 32.1%; Selectivity Index [24]: 10.4; selectivity ratio [25]: 7.8; selectivity ratio [26]: 7.8"
O=C1NC(=S)S/C1=C\c1cc2cc(F)ccc2nc1Cl,25 µg/mL,101%,71.3%,45.3%,2.58%,> 30 µg/mL,119%,101%,99.9%,96.2%,31.9%,9.07%,87.3%,-0.73%,25.5%,99%,99%,2.4 µg/mL,4.2 µg/mL,5.1 µg/mL,"IC90 [17]: 18 µg/mL; MIC (Aspergillus flavus): 12.5 µg/mL; inhibition at 48 h, 100 ug/ml [18]: 34.2%; GI50 at 48 h [19]: > 100 µg/mL; GI50 at 48 h [20]: > 100 µg/mL; inhibition at 48 h, 100 ug/ml [21]: 26.3%; GI50 at 48 h [22]: > 100 µg/mL; inhibition at 48 h, 100 ug/ml [23]: 20%; Selectivity Index [24]: 18.9; selectivity ratio [25]: 5.6; selectivity ratio [26]: 5.6"
